According to ChEMBL document CHEMBL4834414 (J Med Chem, 2021):
The source made the active and inactive calls. The calls are words filed in the database; no cut-off is given here.

Columns and labels:
[1] = target: T1, Microtubule-associated protein 1 light chain 3 alpha (Homo sapiens, UniProt Q9H492); assay: Binding affinity to recombinant LC3A (unknown origin) assessed as shift of melting temperature by differential scanning fluorimetry
Outline: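 LC3A at 30 μM in HTRF buffer with 0.1% CHAPS, 2.5× SYPRO orange, 300 μM inhibitor and 1% DMSO, with a no-protein background. Heated 25.0 to 79.8 °C at 1 °C/min; excitation 490 nm, emission 570 nm. Tm taken as the first-derivative maximum; ΔTm against DMSO control. Triplicates in three independent experiments.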

[2] = target: T2, Microtubule-associated protein 1 light chain 3 beta (Homo sapiens, UniProt Q9GZQ8)
[3] = target: T2, Microtubule-associated protein 1 light chain 3 beta; assay: Binding affinity to human LC3B expressed in Escherichia coli BL21-(DE3) by isothermal titration calorimetry
[4] = target: T1, Microtubule-associated protein 1 light chain 3 alpha; assay: Binding affinity to human LC3A expressed in Escherichia coli BL21-(DE3) by isothermal titration calorimetry
Outline: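 His-tagged LC3A from E. coli BL21(DE3), TEV-cleaved and purified by IMAC, reverse IMAC and SEC into HTRF buffer (25 mM HEPES pH 7.5, 150 mM KF, 10% glycerol, 5 mM DTT), plus 0.1% CHAPS and 1% DMSO. ITC at 25 °C, stirring 75 rpm: 80 μM protein; inhibitor at 500 μM or 1 mM. Injection settings optimized per compound; dilution heats checked by blank titrations.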

[5] = target: T1, Microtubule-associated protein 1 light chain 3 alpha; assay: Displacement of sGFP-p62-LIR peptide from human N-terminal SNAP-fused LC3A by time-resolved FRET assay
Outline: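 HTRF displacement: 10 nM N-terminal SNAP-LC3A labeled with terbium cryptate (donor) and 1 μM p62-LIR-sGFP (acceptor), with compound at varying concentrations in 1% DMSO. Buffer 25 mM HEPES pH 7.5, 150 mM KF, 10% glycerol, 0.1% CHAPS, 5 mM DTT. Incubated 2 h at RT; excitation 340 nm, emission read at 520 and 620 nm. IC50 with SD; Ki calculated.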

[6] = target: T2, Microtubule-associated protein 1 light chain 3 beta; assay: Displacement of sGFP-p62-LIR peptide from human N-terminal SNAP-fused LC3B by time-resolved FRET assay
[7] = target: Microtubule-associated protein 1 light chain 3 gamma (Homo sapiens) (UniProt Q9BXW4); assay: Binding affinity to human LC3C expressed in Escherichia coli BL21-(DE3) by single site binding model based isothermal titration calorimetry
Chain of Microtubule-associated protein 1 light chain 3 gamma (Homo sapiens) (Q9BXW4 whole entry): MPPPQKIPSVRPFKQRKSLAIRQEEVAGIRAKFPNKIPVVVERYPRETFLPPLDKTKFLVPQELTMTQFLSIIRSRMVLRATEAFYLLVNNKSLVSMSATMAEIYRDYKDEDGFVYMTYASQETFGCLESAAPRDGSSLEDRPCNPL
Outline: (§1)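 Human Atg8-family proteins (LC3A, LC3C, GABARAP, GABARAPL1, GABARAPL2) expressed with a modified Ub tag, equilibrated in 50 mM Na2HPO4, 100 mM NaCl, 5% DMSO, pH 7.0; ligand prepared in the same buffer. ITC at 25 °C: 0.4 mM ligand titrated into 0.020 mM protein in 21 injections. Kd from a nonlinear least-squares fit to a single-site binding model.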

[8] = target: Gamma-aminobutyric acid receptor-associated protein-like 2 (Homo sapiens) (UniProt P60520); assay: Binding affinity to human GABARAPL2 expressed in Escherichia coli T7 by single site binding model based isothermal titration calorimetry; outline: as §1
Chain of Gamma-aminobutyric acid receptor-associated protein-like 2 (Homo sapiens) (P60520 whole entry): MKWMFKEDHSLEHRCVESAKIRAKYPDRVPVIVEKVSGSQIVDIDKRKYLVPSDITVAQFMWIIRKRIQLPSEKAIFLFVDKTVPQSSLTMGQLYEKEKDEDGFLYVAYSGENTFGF

[9] = target: Gamma-aminobutyric acid receptor-associated protein-like 1 (Homo sapiens) (UniProt Q9H0R8); assay: Binding affinity to human GABARAPL1 expressed in Escherichia coli T7 by single site binding model based isothermal titration calorimetry; outline: as §1
Chain of Gamma-aminobutyric acid receptor-associated protein-like 1 (Homo sapiens) (Q9H0R8 whole entry, looked up): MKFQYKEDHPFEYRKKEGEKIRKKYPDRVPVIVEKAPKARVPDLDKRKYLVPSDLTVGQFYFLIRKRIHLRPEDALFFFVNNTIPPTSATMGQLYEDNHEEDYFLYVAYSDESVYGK

[10] = target: Gamma-aminobutyric acid receptor-associated protein (Homo sapiens) (UniProt O95166); assay: Binding affinity to human GABARAP expressed in Escherichia coli T7 by single site binding model based isothermal titration calorimetry; outline: as §1
Chain of Gamma-aminobutyric acid receptor-associated protein (Homo sapiens) (O95166 whole entry): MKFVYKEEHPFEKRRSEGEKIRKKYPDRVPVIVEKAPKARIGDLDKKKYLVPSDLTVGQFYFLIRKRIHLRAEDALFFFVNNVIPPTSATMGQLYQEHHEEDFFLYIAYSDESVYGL

[11] = target: T1, Microtubule-associated protein 1 light chain 3 alpha; assay: Binding affinity to human LC3A expressed in Escherichia coli BL21-(DE3) by single site binding model based isothermal titration calorimetry; outline: as §1

SMILES	IC50 ([5]; read-out: IC50) [µM]	Ki ([5]; read-out: Ki) [µM]	further results
O=C(Nc1c(O)c2ccc(O)cc2oc1=O)c1cccc(Oc2ccccc2)c1		44	
CCCSc1cccc(C(=O)Nc2c(O)c3ccc(O)cc3oc2=O)c1		32	
C=CCOc1cccc(C(=O)Nc2c(O)c3ccc(O)cc3oc2=O)c1		20	
O=C(Nc1c(O)c2ccc(O)cc2oc1=O)c1cccc(OCc2ccccc2)c1		44	
CC(C)CCc1cccc(C(=O)Nc2c(O)c3ccc(-c4ccnn4Cc4ccccc4)cc3oc2=O)c1	813	167	IC50 [6]: Not Active; Ki [6]: Not Active
CC(C)CCc1cccc(C(=O)Nc2c(O)c3ccc(-c4ccccc4-c4ccccc4)cc3oc2=O)c1	515	105	IC50 [6]: Not Active; Ki [6]: Not Active
CC(C)CCc1cc(C(=O)Nc2c(O)c3ccc(O)cc3oc2=O)ccc1F	107	21.8	
Cc1c(O)ccc2c(O)c(NC(=O)c3ccc(O)c(CCC(C)C)c3)c(=O)oc12	119	24.3	ΔTm [1]: 0.7 °C; Kd [4]: 14.2 µM
Cc1c(O)ccc2c(O)c(NC(=O)c3cccc(CCC(C)C)c3)c(=O)oc12	160	32.7	ΔTm [1]: 0 °C; Kd [4]: 15.7 µM
CC(C)CCc1cc(C(=O)Nc2c(O)c3ccc(O)cc3oc2=O)ccc1O	128	26.2	ΔTm [1]: 0.8 °C; Kd [4]: 27.5 µM
CC(=O)Nc1ccc2c(O)c(NC(=O)c3cccc(CCC(C)C)c3)c(=O)oc2c1	120	24.6	
CCSc1cccc(C(=O)Nc2c(O)c3ccc(O)cc3oc2=O)c1		42	
CCOc1cccc(C(=O)Nc2c(O)c3ccc(O)cc3oc2=O)c1		129	Ki [6]: Not Active
CC(C)C[C@@H](NC(=O)OC(C)(C)C)C(=O)Nc1c(O)c2ccc(O)cc2oc1=O			IC50 [5]: Not Active; Ki [5]: Not Active
CC(C)CSc1cccc(C(=O)Nc2c(O)c3ccc(O)cc3oc2=O)c1		52	
O=C(Nc1c(O)c2ccc(O)cc2oc1=O)c1cccc(OCC2CC2)c1		137	Ki [6]: Not Active
CCCCS(=O)(=O)Nc1cccc(C(=O)Nc2c(O)c3ccc(O)cc3oc2=O)c1		26	
CC(C)CS(=O)(=O)Nc1cccc(C(=O)Nc2c(O)c3ccc(O)cc3oc2=O)c1		53	
CCCCOc1cccc(C(=O)Nc2c(O)c3ccc(O)cc3oc2=O)c1		69	
CC(C)Cc1cccc(C(=O)Nc2c(O)c3ccc(O)cc3oc2=O)c1		20	

SMILES	IC50 ([5]; read-out: IC50) [µM]	Ki ([5]; read-out: Ki) [µM]	further results
CC(C)Oc1cccc(C(=O)Nc2c(O)c3ccc(O)cc3oc2=O)c1		103	
CC(C)(C)OC(=O)NCC(=O)Nc1c(O)c2ccc(O)cc2oc1=O			IC50 [5]: Not Active; Ki [5]: Not Active; IC50 [6]: Not Active; Ki [6]: Not Active
CC(C)CCc1ccccc1C(=O)Nc1c(O)c2ccc(O)cc2oc1=O	215	44	
CC(C)S(=O)(=O)Nc1cccc(C(=O)Nc2c(O)c3ccc(O)cc3oc2=O)c1		39	
CS(=O)(=O)Nc1cccc(C(=O)Nc2c(O)c3ccc(O)cc3oc2=O)c1		130	
CCn1nccc1-c1ccc2c(O)c(NC(=O)c3cccc(CCC(C)C)c3)c(=O)oc2c1	190	38.9	
CCCC[C@H](NC(=O)OC(C)(C)C)C(=O)Nc1c(O)c2ccc(O)cc2oc1=O	668	137	Ki [6]: Not Active; IC50 ([6]; read-out: IC50): 668 µM
CCCS(=O)(=O)Nc1cccc(C(=O)Nc2c(O)c3ccc(O)cc3oc2=O)c1		144	
CC(C)[C@H](NC(=O)OC(C)(C)C)C(=O)Nc1c(O)c2ccc(O)cc2oc1=O			IC50 [5]: Not Active; Ki [5]: Not Active; IC50 [6]: Not Active; Ki [6]: Not Active
CC(C)CCc1cccc(C(=O)Nc2c(O)c3ccc(NC(=O)CCCC(=O)O)cc3oc2=O)c1	229	46.9	
CC(C)Sc1cccc(C(=O)Nc2c(O)c3ccc(O)cc3oc2=O)c1		47	
O=C(Nc1c(O)c2ccc(O)cc2oc1=O)c1cccc(CCc2ccccc2)c1		75	
CC(C)CCc1cccc(C(=O)Nc2c(O)c3ccc(-c4ccnn4C)cc3oc2=O)c1	219	44.8	
CC(C)CCc1cccc(C(=O)Nc2c(O)c3ccc(NS(=O)(=O)CC(C)C)cc3oc2=O)c1	110	22.6	
CC(C)CCc1cccc(C(=O)Nc2c(O)c3ccc(NC(=O)CCC(=O)O)cc3oc2=O)c1	217	44.3	
CC(C)CCc1cccc(C(=O)Nc2c(O)c3ccc(-c4coc5ccccc45)cc3oc2=O)c1			IC50 [5]: Not Active; Ki [5]: Not Active; IC50 [6]: Not Active; Ki [6]: Not Active
CO[C@@H]1[C@@H](OC(N)=O)[C@@H](O)[C@H](Oc2ccc3c(O)c(NC(=O)c4ccc(O)c(CC=C(C)C)c4)c(=O)oc3c2C)OC1(C)C			Activity [7]: inactive; Activity [8]: inactive; Activity [9]: inactive; Activity [10]: inactive; Activity [11]: Active
CCCOc1cccc(C(=O)Nc2c(O)c3ccc(O)cc3oc2=O)c1		143	
COc1cccc(C(=O)Nc2c(O)c3ccc(O)cc3oc2=O)c1			Ki [5]: Not Active; Ki [6]: Not Active
CC[C@H](C)[C@H](NC(=O)OC(C)(C)C)C(=O)Nc1c(O)c2ccc(O)cc2oc1=O			IC50 [5]: Not Active; Ki [5]: Not Active; IC50 [6]: Not Active; Ki [6]: Not Active

The remaining compounds from weak to strong by Ki ([5]; read-out: Ki), led by results:

IC50 ([5]; read-out: IC50) [µM]	Ki ([5]; read-out: Ki) [µM]	SMILES	further results
	20	CCCc1cccc(C(=O)Nc2c(O)c3ccc(O)cc3oc2=O)c1	
92.1	18.9	CC(C)CCc1cccc(C(=O)Nc2c(O)c3ccc(-c4ccc(C(=O)O)cc4)cc3oc2=O)c1	
	18	CCCCSc1cccc(C(=O)Nc2c(O)c3ccc(O)cc3oc2=O)c1	
85.9	17.6	CC(C)CCc1cccc(C(=O)Nc2c(O)c3ccc(NS(=O)(=O)c4ccccc4)cc3oc2=O)c1	
76	15.6	Cc1ccccc1S(=O)(=O)Nc1ccc2c(O)c(NC(=O)c3cccc(CCC(C)C)c3)c(=O)oc2c1	
73.1	15	CC(C)CCc1cccc(C(=O)Nc2c(O)c3ccc(NS(=O)(=O)Cc4ccccc4)cc3oc2=O)c1	
64.8	13.3	CC(C)CCc1cccc(C(=O)Nc2c(O)c3ccc(O)cc3oc2=O)c1	ΔTm [1]: 1.4 °C; Kd [4]: 17.2 µM
64.4	13.2	COc1ccc(C(=O)Nc2c(O)c3ccc(O)cc3oc2=O)cc1CCC(C)C	
	13	O=C(Nc1c(O)c2ccc(O)cc2oc1=O)c1cccc(SCC2CC2)c1	
	13	O=C(Nc1c(O)c2ccc(O)cc2oc1=O)c1cccc(CCC2CC2)c1	
59.9	12.3	Cc1ccc(S(=O)(=O)Nc2ccc3c(O)c(NC(=O)c4cccc(CCC(C)C)c4)c(=O)oc3c2)cc1	
	12	CCCCc1cccc(C(=O)Nc2c(O)c3ccc(O)cc3oc2=O)c1	
	12	CCCCCc1cccc(C(=O)Nc2c(O)c3ccc(O)cc3oc2=O)c1	
42.8	8.8	CC(C)CCc1cccc(C(=O)Nc2c(O)c3ccc(-c4cccc5ccccc45)cc3oc2=O)c1	
36.7	7.5	CC(C)CCc1cccc(C(=O)Nc2c(O)c3ccc(NS(=O)(=O)CCc4ccccc4)cc3oc2=O)c1	IC50 ([6]; read-out: IC50): 66.3 µM; Ki ([6]; read-out: Ki): 7.4 µM
35.3	7.2	CC(C)CCc1cccc(C(=O)Nc2c(O)c3ccc(-c4cccc(C(=O)O)c4)cc3oc2=O)c1	
31.2	6.4	CC(C)CCc1cccc(C(=O)Nc2c(O)c3ccc(NS(=O)(=O)c4cccc5ccccc45)cc3oc2=O)c1	
16	3.3	CO[C@@H]1[C@@H](OC(N)=O)[C@@H](O)[C@H](Oc2ccc3c(O)c(NC(=O)c4ccc(O)c(CCC(C)C)c4)c(=O)oc3c2C)OC1(C)C	ΔTm [1]: 5.6 °C; ΔTm [2]: 5.6 °C; Kd [3]: 11.4 µM; Kd [4]: 2.8 µM; IC50 ([6]; read-out: IC50): 72.3 µM; Ki ([6]; read-out: Ki): 8.1 µM
